# Results: PubChem BioAssay
# Calls of active or inactive are those of the source.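 Rule for the calls, unless noted: active = NADPH fluorescence slope more negative than the mean of all samples by about 3 SD, 99.7% confidence; inactive = the rest.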
# Tests used:
# [1] = inhibitors of TNFa-induced NFkB p65 translocation, primary screen, imaging, HUVEC, MLSMR starter and 10KST1 sets (AID 438;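 active = inhibition above 20% together with a positive visual image hit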;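 note: compound added about 3h40 before a 20 min TNFalpha stimulation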;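 for inhibition: signal is the nuclear over cytoplasmic p65 intensity ratio per well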); conditions: HUVEC TNFa-induced p65 nuclear translocation; cell count: measured here: nuclei count (cytotoxicity indicator), at 2.08 µM; inhibition: at 2 µM, stronger effect = higher value, 0% TNFa-plus-vehicle, 100% no-TNFa wells
# [2] = reduction of polyQ htt aggregates in cells – imaging, exon1htt(103Q)mCFP cells, high-content imaging, primary screen (AID 483;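 active = visual image review flags a hit and inhibition of aggregation exceeds 20%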;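 note: compound exposure lasted 3 days before fixation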;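 for nuclei count: percent of the per-plate median nuclei count of sample wells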); conditions: exon1htt(103Q)mCFP cell line, aggregate imaging, at 2 µM; inhibition of aggregation: stronger effect = higher value; nuclei count: measured here: cell count, toxicity
# [3] = endothelial E-selectin expression blockers – imaging, HUVEC, immunofluorescence, MLSMR starter and 10KST1 sets, primary screen (AID 487;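 active = visually confirmed hit in the image check and inhibition above 20%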;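 for inhibition: signal is fraction of cell area covered by stained E-selectin grains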;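 for nuclei count: 100% = median nuclei count of all wells on the same plate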); conditions: HUVEC TNFalpha-induced E-selectin immunofluorescence imaging, at 2 µM; inhibition: stronger effect = higher value; nuclei count: measured here: cell number, toxicity
# [4] = molecular target: Voltage-gated potassium channel subunit beta-2 (Rattus norvegicus) (UniProt P62483); test: inhibitors of rat Kvbeta2 reductase activity – biochemical, NADPH fluorescence, primary screen (AID 622;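 active = fluorescence slope higher than the sample average by over 3 SD, cut at about -0.22 in these data, passing the limit was not always enough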;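 note: slope of raw intensity against log time taken from 70 to 1610 s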); conditions: recombinant KvBeta, 4-cyanobenzaldehyde reduction, at 10 µM, stronger effect = higher value
# [5] = molecular target: Voltage-gated potassium channel subunit beta-2 (Rattus norvegicus) (UniProt P62483); test: enhancers of rat Kvbeta2 NADPH turnover – biochemical, NADPH fluorescence, primary screen (AID 623); conditions: Recombinant KvBeta, NADPH fluorescence decrease slope, 10 min; at 10 µM; stronger effect = lower value;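 note: fluorescence intensity change per second fitted from 20 to 320 s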
# [6] = molecular target: Alpha-2C adrenergic receptor (Homo sapiens) (UniProt P18825); test: compounds altering alpha2C-coupled GIRK flux – cell-based, HEK293 alpha2C/GIRK1/2, thallium flux, primary screen (AID 624;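 active = fluorescence slope after compound addition differing from the mean of all screened samples at 99.7% confidence, in either direction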;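 note: slope of fluorescence ratio to pre-addition baseline per second over 15 to 24 s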); conditions: thallium flux BTC fluorescence, at 10 µM, actives lie on both sides
# [7] = inhibitors of larval lipid processing in zebrafish, primary screen, whole organism, PED6 fluorescence, gall bladder and intestine (AID 686;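 active = a full or partial loss of lipid-probe fluorescence in the fish gall bladder, intestine or both, judged by eye; inactive = no fluorescence loss, or compound toxic to the fish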;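 note: larvae 5 to 7 days old with five fish per well; signal comes from phospholipase A2 cleavage of quenched PED6 carried via bile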); conditions: Zebrafish larvae PED6 lipid processing, fluorescence scoring; screened at 20 µM (by protocol)
# Outline: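 Incubation: overnight exposure of larvae to compound plus PED6 / Test system: live zebrafish larvae aged 5-7 days, whole organism / Amount: 5 larvae per well / Read-out basis: visual per-well fluorescence inhibition score / Signal: visual fluorescence microscopy scoring of gall bladder, gut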
# [8] = blockers of RIG-like receptor reporter activation – cell-based, Sendai virus stimulus, luciferase, 10K MLSCN set, TLR/RLR signaling modifier project, primary screen (AID 602276;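 active = inhibition at or above 50% at 10 µM; inactive = inhibition below 50%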;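 note: firefly luciferase from ISG56 promoter only with Renilla not read in this screen; 0% = Sendai virus plus DMSO and 100% = medium plus DMSO without virus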); conditions: HEK293 RL24 IRF3 luciferase reporter, at 10 µM, stronger effect = higher value
# [9] = TLR3 IRF3 reporter activation blockers – cell-based, poly I:C stimulus, luciferase, 10K MLSCN set, primary screen (AID 602277;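 active = inhibition of the reporter signal at or above 50%; inactive = inhibition below 50%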); conditions: HEK293-TLR3 RL24 IRF3 luciferase reporter, at 10 µM, stronger effect = higher value
# Sequence of Alpha-2C adrenergic receptor (Homo sapiens) (P18825 whole entry, looked up): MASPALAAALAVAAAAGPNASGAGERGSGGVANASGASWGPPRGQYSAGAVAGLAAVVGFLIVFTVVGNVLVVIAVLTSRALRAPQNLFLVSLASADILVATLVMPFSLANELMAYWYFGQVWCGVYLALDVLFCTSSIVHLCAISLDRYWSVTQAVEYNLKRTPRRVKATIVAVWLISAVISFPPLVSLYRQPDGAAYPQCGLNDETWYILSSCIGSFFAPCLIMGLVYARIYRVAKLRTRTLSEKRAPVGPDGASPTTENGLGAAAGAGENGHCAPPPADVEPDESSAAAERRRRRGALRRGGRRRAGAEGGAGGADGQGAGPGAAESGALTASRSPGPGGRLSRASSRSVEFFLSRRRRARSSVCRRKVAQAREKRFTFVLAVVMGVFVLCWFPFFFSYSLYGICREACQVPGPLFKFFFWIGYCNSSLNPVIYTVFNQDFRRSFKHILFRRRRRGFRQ
# Sequence of Voltage-gated potassium channel subunit beta-2 (Rattus norvegicus) (P62483 whole entry, looked up): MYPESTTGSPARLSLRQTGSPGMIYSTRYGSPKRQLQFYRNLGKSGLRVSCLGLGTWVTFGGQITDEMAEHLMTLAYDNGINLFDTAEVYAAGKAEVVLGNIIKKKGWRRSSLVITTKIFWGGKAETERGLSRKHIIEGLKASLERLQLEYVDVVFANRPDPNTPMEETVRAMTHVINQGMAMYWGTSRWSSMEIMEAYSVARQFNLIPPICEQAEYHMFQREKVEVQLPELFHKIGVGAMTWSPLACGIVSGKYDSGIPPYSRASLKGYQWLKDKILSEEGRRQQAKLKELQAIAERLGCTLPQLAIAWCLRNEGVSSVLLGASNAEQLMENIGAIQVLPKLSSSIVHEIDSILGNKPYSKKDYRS
Compound,cell count [1],inhibition [1],inhibition of aggregation [2],nuclei count [2] [%],inhibition [3],nuclei count [3] [%],fluorescence slope [4],NADPH fluorescence slope [5],slope [6],outcome [7],inhibition [8],inhibition [9]
Cc1nc2c(-c3ccccc3)c(C)[nH]n2c(=O)c1Cl,277,-8.3% (inactive),2.3% (inactive),109,-5.5% (inactive),84.2,-0.485 (inactive),3e-05 (inactive),0.00434 (inactive),inactive,-11.4% (inactive),-22.1% (inactive)
COc1cc(C(=O)Nc2cc(-c3ccccc3)[nH]n2)cc(OC)c1OC,456,-6.3% (inactive),15.9% (inactive),94.3,-41% (inactive),114,-0.385 (inactive),-4.1e-05 (inactive),0.00552 (inactive),inactive,22.1% (inactive),33.8% (inactive)
O=C(NCc1cccs1)c1cc2c(s1)CS(=O)(=O)C2,618,-3% (inactive),-17.1% (inactive),101,-42.8% (inactive),113,-0.32 (inactive),-4.2e-06 (inactive),0.00763 (inactive),inactive,23.3% (inactive),87% (active)
CC(=O)/C(C[N+]1(C)CCCCC1)=N\O,566,12.1% (inactive),17.4% (inactive),107,26.6% (inactive),107,-0.403 (inactive),-5.2e-05 (inactive),0.00495 (inactive),inactive,8.76% (inactive),13.4% (inactive)
CCCNC(=O)N1CCN(S(=O)(=O)c2ccc(C)c(C)c2)CC1,412,-0.4% (inactive),-16.1% (inactive),105,-28.8% (inactive),103,-0.486 (inactive),-5.4e-05 (inactive),0.00557 (inactive),inactive,-6.27% (inactive),-8.98% (inactive)
COc1ccc(C(=O)NCCC(C)C)cc1S(=O)(=O)N1CCOCC1,229,-32.8% (inactive),0.6% (inactive),66.7,25.8% (inactive),109,-0.355 (inactive),6.5e-06 (inactive),0.00454 (inactive),inactive,17.2% (inactive),19.8% (inactive)
CN(Cc1ccc(-n2cccn2)cc1)C(=O)c1cnn2c1NC(c1ccco1)CC2C(F)(F)F (centres undefined),326,9.3% (inactive),-30.3% (inactive),115,-100% (inactive),120,-0.509 (inactive),-4e-05 (inactive),0.00457 (inactive),inactive,8.13% (inactive),5.75% (inactive)
COc1ccc(NC(=O)Nc2ccc(N3CCCC3=O)cc2)cc1OC,462,4% (inactive),-6.3% (inactive),102,-4.9% (inactive),120,-0.368 (inactive),-3.2e-05 (inactive),0.0047 (inactive),inactive,4.01% (inactive),-16.1% (inactive)
CCOC(=O)c1oc2cc(OCC(N)=O)ccc2c(=O)c1-c1ccc(OC)c(OC)c1,411,8.1% (inactive),-10.4% (inactive),106,-114% (inactive),102,-0.445 (inactive),-0.000137 (inactive),0.0045 (inactive),inactive,19.4% (inactive),22.5% (inactive)
Cc1ccc(CN2CCN(C(=O)C3CCC3)CC2)cc1,361,3.3% (inactive),23.3% (inactive),94.3,-20.6% (inactive),104,-0.447 (inactive),-2.3e-05 (inactive),0.00503 (inactive),inactive; toxic,15.1% (inactive),6.88% (inactive)
CCOC(=O)c1ccc(NC(=O)N2CCN(Cc3cccc(F)c3)CC2)cc1,688,-1.4% (inactive),-19% (inactive),97.2,-126% (inactive),109,-0.424 (inactive),-5e-05 (inactive),0.00506 (inactive),inactive,5.73% (inactive),7.2% (inactive)
Cc1occc1-c1nnc(SCC(=O)N2CCOCC2)n1Cc1ccco1,382,3% (inactive),-5.6% (inactive),82.5,-41% (inactive),107,-0.371 (inactive),-5e-05 (inactive),0.00496 (inactive),inactive,8.29% (inactive),12.6% (inactive)
c1ccc2c(-c3nc(-c4ccncc4)no3)cccc2c1,313,-1.1% (inactive),-4.5% (inactive),88.4,-210% (inactive),118,-0.442 (inactive),-3.1e-05 (inactive),0.00497 (inactive),inactive,-14.2% (inactive),-43.8% (inactive)
CCc1nnc(NC(=O)CSc2nnc3ncccn23)s1,341,-5.8% (inactive),-25.9% (inactive),132,-34.8% (inactive),102,-0.437 (inactive),-9.3e-05 (inactive),0.00648 (inactive),inactive,18.7% (inactive),25.6% (inactive)
Cc1cc(NC(=O)CS(=O)(=O)c2cn(Cc3ccccc3Cl)c3ccccc23)no1,767,-27.1% (inactive),0.3% (inactive),98.5,67.2% (active),83.3,-0.323 (inactive),-2.3e-05 (inactive),0.00422 (inactive),inactive,7.87% (inactive),2.26% (inactive)
Cc1ccc2nc3c(cc2c1)CN(Cc1ccco1)C(=NCC1CCCO1)S3 (centres undefined),543,0.7% (inactive),28.7% (inactive),82.4,-2.1% (inactive),106,-0.372 (inactive),-6.6e-05 (inactive),0.00724 (inactive),inactive,13.9% (inactive),11.5% (inactive)
COc1ccccc1NC(=O)NCc1ccc2c(c1)OCO2,361,-9.8% (inactive),25.8% (inactive),97,37.9% (inactive),78.8,-0.341 (inactive),-2.6e-05 (inactive),0.0055 (inactive),inactive,10.7% (inactive),17.5% (inactive)
CN/C=C1\C(=O)C(C)(C)Oc2ccc3ccc(=O)oc3c21,544,-12.4% (inactive),-24.8% (inactive),101,-38.4% (inactive),129,-0.384 (inactive),-2.1e-05 (inactive),0.00506 (inactive),inactive,8.59% (inactive),8.49% (inactive)
Cc1cnc(NC(=O)CSc2nnc(-c3ccccc3)n2Cc2ccccc2)s1,682,-5.5% (inactive),14.8% (inactive),102,-19.9% (inactive),105,-0.493 (inactive),5.3e-05 (inactive),0.00426 (inactive),inactive,-3.73% (inactive),-7.1% (inactive)
COCCNC(=O)C(c1ccc(C)o1)N(C(=O)c1snc(C(N)=O)c1N)c1ccc(C)cc1 (centres undefined),498,-3.6% (inactive),19.7% (inactive),94,73.6% (inactive),65.5,-0.378 (inactive),-5.3e-05 (inactive),0.00521 (inactive),inactive,12.5% (inactive),7.41% (inactive)
CC(C)NC(=O)c1ccccc1NC(=O)CCS(=O)(=O)Cc1ccccc1,560,6.6% (inactive),-10% (inactive),108,-26% (inactive),107,-0.516 (inactive),2.6e-05 (inactive),0.00472 (inactive),inactive,-21.6% (inactive),-8.53% (inactive)
CCOc1ccc(CCNc2nc3c(c(=O)n(C)c(=O)n3C)n2CC)cc1OCC,602,6.3% (inactive),-0.6% (inactive),89.6,-23.5% (inactive),119,-0.305 (inactive),3.7e-06 (inactive),0.00587 (inactive),inactive,18.8% (inactive),9% (inactive)
COc1ccc(N=C2C(=O)Nc3ccccc32)cc1,617,2.4% (inactive),-5% (inactive),100,-96.7% (inactive),138,-0.374 (inactive),-1.5e-06 (inactive),0.00431 (inactive),inactive,13% (inactive),28.1% (inactive)
COCCCN1C(=O)C(O)=C(C(C)=O)C1c1ccccn1 (centres undefined),686,-1.7% (inactive),-2% (inactive),116,-38.3% (inactive),116,-0.399 (inactive),-6.2e-05 (inactive),0.00486 (inactive),active; weak signal in gallbladder only,12.4% (inactive),14.4% (inactive)
COc1ccccc1CC(=O)NCC1CCCO1 (centres undefined),346,-15.9% (inactive),8.9% (inactive),107,-2.8% (inactive),130,-0.329 (inactive),-4.4e-05 (inactive),0.00554 (inactive),inactive,11.5% (inactive),17.7% (inactive)
CCC(=O)Nc1ccc(NC(=O)c2ccccn2)cn1,778,-11% (inactive),-6.5% (inactive),102,-9.1% (inactive),104,-0.402 (inactive),-5.9e-05 (inactive),0.00517 (inactive),inactive,-3% (inactive),99.2% (active)
COc1ccc(OC)c(N(CC(=O)Nc2cccnc2)S(=O)(=O)c2ccc(OC)c(OC)c2)c1,722,7.9% (inactive),-6.2% (inactive),97,-37.3% (inactive),94.1,-0.456 (inactive),-5.3e-05 (inactive),0.00497 (inactive),inactive,18.6% (inactive),21.4% (inactive)
